According to ChEMBL document CHEMBL4130527, “New Scaffold for Angiogenesis Inhibitors Discovered by Targeted Chemical Transformations of Wondonin Natural Products” (ACS Med Chem Lett, 2017):
Active and inactive are the calls of the source. The rule behind the calls is not given here.

Experiments:
HUVEC [1] = experiment: Growth inhibition of HUVEC after 24 hrs in presence of VEGF by MTT assay; assay type: cell-based; conditions: Homo sapiens
In short: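 HUVECs exposed to compound in the presence of VEGF (50 ng/mL) for 24 h, with growth read by MTT assay. Value is the mean IC50 from triplicate experiments.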

HUVEC [2] = experiment: Antiangiogenic activity in HUVEC assessed as inhibition of VEGF-induced capillary tube formation after 8 hrs by matrigel based inverted microscopic analysis; assay type: functional, cell-based; conditions: Homo sapiens
In short: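 HUVECs treated with compound with or without VEGF (50 ng/mL) for 8 h. Intact tubes counted under a microscope, and IC50 calculated against control. Value is the mean IC50 from triplicate experiments.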

[3] = target: Dual specificity mitogen-activated protein kinase kinase 1 (Homo sapiens) (UniProt Q02750); experiment: Inhibition of human wild type partial length MEK1 (M1 to V393 residues) expressed in mammalian expression system at 10 uM by Kinomescan method relative to control
Chain of Dual specificity mitogen-activated protein kinase kinase 1 (Homo sapiens) (Q02750 whole entry, the tested form may be a part): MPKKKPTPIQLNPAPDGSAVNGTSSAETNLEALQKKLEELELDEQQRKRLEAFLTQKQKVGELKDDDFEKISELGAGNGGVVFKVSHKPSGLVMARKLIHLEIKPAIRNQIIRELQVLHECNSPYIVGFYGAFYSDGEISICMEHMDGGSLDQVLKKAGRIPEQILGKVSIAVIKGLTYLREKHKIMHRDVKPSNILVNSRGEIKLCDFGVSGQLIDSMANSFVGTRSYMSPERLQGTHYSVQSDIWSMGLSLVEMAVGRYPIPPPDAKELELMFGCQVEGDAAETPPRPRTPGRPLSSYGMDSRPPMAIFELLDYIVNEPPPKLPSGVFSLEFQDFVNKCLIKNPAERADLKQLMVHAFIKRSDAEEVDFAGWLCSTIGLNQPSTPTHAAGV
In short: (§1)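 Compound tested at 10 μM in a KINOMEscan binding panel of 30 kinases. Activity taken from binding between each kinase and its corresponding ligand.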

[4] = Metabolic stability in human liver microsomes assessed as parent compound remaining at 1 uM preincubated for 5 mins followed by NADPH addition measured after 30 mins by LC-MS/MS analysis; assay type: ADME, microsome; conditions: read-out: Stability
In short: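 Parent compound remaining after 30 min incubation with human liver microsomes.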

[5] = target: Vascular endothelial growth factor receptor 2 (Homo sapiens) (UniProt P35968); experiment: Inhibition of VEGFR2 in HUVEC assessed as decrease in VEGF-induced SRC phosphorylation pretreated for 30 mins followed by VEGF stimulation for 20 mins by Western blot analysis; assay type: cell-based
Chain of Vascular endothelial growth factor receptor 2 (Homo sapiens) (P35968 whole entry, the tested form may be a part, canonical isoform): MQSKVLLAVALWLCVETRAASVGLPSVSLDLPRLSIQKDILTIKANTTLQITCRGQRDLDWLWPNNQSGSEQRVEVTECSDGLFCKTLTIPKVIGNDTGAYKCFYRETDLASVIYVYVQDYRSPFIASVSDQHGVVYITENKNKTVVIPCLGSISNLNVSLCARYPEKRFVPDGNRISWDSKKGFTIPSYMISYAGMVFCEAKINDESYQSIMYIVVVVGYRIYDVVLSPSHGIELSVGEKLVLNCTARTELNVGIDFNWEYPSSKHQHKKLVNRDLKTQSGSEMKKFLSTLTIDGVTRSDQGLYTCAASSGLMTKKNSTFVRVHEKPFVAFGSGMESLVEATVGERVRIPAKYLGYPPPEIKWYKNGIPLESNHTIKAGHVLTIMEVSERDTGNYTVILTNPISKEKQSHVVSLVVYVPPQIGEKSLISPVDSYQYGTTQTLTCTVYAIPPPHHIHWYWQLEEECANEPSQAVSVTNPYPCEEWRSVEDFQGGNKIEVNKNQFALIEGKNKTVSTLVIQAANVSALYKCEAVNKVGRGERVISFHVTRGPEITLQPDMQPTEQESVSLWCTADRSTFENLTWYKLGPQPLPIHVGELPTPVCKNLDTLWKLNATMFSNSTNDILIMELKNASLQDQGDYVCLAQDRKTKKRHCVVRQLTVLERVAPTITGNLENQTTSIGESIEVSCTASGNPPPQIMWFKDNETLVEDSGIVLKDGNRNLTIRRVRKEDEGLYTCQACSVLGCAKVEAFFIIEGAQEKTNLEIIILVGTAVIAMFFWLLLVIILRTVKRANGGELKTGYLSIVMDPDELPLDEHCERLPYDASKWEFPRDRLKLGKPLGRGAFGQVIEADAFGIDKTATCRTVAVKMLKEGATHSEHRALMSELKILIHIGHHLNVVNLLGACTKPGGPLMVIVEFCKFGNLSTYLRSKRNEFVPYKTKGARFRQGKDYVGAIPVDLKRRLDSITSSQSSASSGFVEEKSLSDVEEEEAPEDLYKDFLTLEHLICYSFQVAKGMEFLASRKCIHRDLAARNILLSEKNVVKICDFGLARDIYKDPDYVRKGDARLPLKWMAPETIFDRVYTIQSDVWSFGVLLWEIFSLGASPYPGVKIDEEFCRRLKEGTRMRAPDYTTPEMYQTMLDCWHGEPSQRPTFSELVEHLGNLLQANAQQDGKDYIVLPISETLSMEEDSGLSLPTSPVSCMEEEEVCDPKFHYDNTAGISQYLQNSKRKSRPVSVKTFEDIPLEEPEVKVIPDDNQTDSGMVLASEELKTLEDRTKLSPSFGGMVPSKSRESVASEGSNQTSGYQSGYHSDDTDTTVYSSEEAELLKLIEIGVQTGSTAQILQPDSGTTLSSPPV
In short: (§2)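 HUVECs pretreated with various compound concentrations for 30 min, then stimulated with VEGF (50 ng/mL) for 20 min. Phosphoproteins detected by immunoblot, with β-actin as loading control.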

Danio rerio [6] = species: Danio rerio; experiment: Antiangiogenic activity in transgenic zebrafish flk:EGFP embryo model of DR-mimic hyaloid vessels in larval eye lenses assessed as inhibition of high glucose induced increase in hyaloid vessel diameter pretreated with glucose 3 days post fertilization for 3 days followed by compound addition measured 6 days post fertilization by fluorescence microscopy; assay type: functional, organism-based
In short: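 Transgenic flk:EGFP zebrafish embryos at 3 dpf exposed to 130 mM glucose for 3 days to induce DR-mimic hyaloid vessels, with compound at varying concentrations. Hyaloid vessel diameter measured near the optic disc in isolated eye lenses; primary branch number compared with high-glucose controls. ANOVA with Tukey's test, n = 3.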

[7] = target: Vascular endothelial growth factor receptor 2 (Homo sapiens) (UniProt P35968); experiment: Inhibition of VEGFR2 in HUVEC assessed as decrease in VEGF-induced PI3K phosphorylation at Tyr458 residues pretreated for 30 mins followed by VEGF stimulation for 20 mins by Western blot analysis; assay type: cell-based; in short: as §2
Danio rerio [8] = species: Danio rerio; experiment: Toxicity in transgenic zebrafish flk:EGFP embryo model of DR-mimic hyaloid vessels in larval eye lenses measured 6 days post fertilization; assay type: organism-based; conditions: in vivo, 144 h
[9] = target: Vascular endothelial growth factor receptor 2 (Homo sapiens) (UniProt P35968); experiment: Inhibition of VEGFR2 in HUVEC assessed as decrease in VEGF-induced AKT phosphorylation at Thr308 residues pretreated for 30 mins followed by VEGF stimulation for 20 mins by Western blot analysis; assay type: cell-based; in short: as §2
[10] = target: Casein kinase I isoform alpha (Homo sapiens) (UniProt P48729); experiment: Inhibition of human wild type partial length CSNK1A1 (M1 to L301 residues) expressed in mammalian expression system at 10 uM by Kinomescan method relative to control; in short: as §1
Chain of Casein kinase I isoform alpha (Homo sapiens) (P48729 2-337 limits assumed): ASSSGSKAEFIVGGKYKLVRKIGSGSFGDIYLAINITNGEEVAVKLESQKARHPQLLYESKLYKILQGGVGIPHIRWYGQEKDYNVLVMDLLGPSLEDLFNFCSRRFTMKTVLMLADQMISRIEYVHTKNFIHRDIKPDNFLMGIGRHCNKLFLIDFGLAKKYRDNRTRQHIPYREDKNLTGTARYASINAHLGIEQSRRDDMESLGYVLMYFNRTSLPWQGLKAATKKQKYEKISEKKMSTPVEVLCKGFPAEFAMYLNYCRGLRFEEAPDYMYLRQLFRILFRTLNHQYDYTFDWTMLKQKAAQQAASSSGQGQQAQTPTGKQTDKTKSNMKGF

[11] = Apparent permeability from apical to basolateral side in MDCK cells at 10 uM by LC-MS/MS analysis; assay type: ADME, cell-based, Canis lupus familiaris; conditions: dog
In short: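 Apparent permeability coefficient (Papp, A-B) measured across MDCK cell monolayers.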

HUVEC [12] = experiment: Antimigratory activity in HUVEC after 24 hrs by inverted phase contrast light microscopic analysis; assay type: functional, cell-based; conditions: Homo sapiens
In short: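 Migrated HUVECs counted and compared with VEGF-treated control groups. Statistics by ANOVA with Tukey's test, n = 3.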

[13] = target: Vascular endothelial growth factor receptor 2 (Homo sapiens) (UniProt P35968); experiment: Inhibition of VEGFR2 in HUVEC assessed as decrease in VEGF-induced FAK phosphorylation at Tyr397 residues pretreated for 30 mins followed by VEGF stimulation for 20 mins by Western blot analysis; assay type: cell-based; in short: as §2
[14] = target: Vascular endothelial growth factor receptor 2 (Homo sapiens) (UniProt P35968); experiment: Inhibition of VEGFR2 in HUVEC assessed as decrease in VEGF-induced AKT phosphorylation at […] residues pretreated for 30 mins followed by VEGF stimulation for 20 mins by Western blot analysis; assay type: cell-based; in short: as §2
[15] = target: T1, Protein kinase C iota type (Homo sapiens) (UniProt P41743); experiment: Inhibition of human wild type partial length PRKCI (H215 to V587 residues) expressed in mammalian expression system at 10 uM by Kinomescan method relative to control; in short: as §1
T1 sequence (whole entry): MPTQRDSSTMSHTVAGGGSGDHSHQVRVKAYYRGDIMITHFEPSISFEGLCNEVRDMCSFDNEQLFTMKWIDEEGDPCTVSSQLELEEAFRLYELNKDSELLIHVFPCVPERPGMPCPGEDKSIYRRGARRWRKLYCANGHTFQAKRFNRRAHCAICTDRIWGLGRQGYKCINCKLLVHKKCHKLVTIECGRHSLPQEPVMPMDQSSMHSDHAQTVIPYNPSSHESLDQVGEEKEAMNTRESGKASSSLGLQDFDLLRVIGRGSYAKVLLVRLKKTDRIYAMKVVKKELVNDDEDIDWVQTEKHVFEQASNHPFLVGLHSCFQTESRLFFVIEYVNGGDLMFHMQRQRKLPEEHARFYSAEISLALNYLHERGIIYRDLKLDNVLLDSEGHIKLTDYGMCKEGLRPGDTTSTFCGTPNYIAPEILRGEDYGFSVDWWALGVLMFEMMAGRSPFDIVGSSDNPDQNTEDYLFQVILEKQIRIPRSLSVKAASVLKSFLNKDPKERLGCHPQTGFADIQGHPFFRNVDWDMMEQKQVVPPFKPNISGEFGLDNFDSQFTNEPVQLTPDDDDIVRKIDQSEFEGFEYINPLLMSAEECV

[16] = target: Vascular endothelial growth factor receptor 2 (Homo sapiens) (UniProt P35968); experiment: Inhibition of VEGF-induced VEGFR2 phosphorylation at Tyr1175 residues in HUVEC pretreated for 30 mins followed by VEGF stimulation for 20 mins by Western blot analysis; assay type: cell-based; in short: as §2
[17] = target: Vascular endothelial growth factor receptor 2 (Homo sapiens) (UniProt P35968); experiment: Inhibition of VEGFR2 in HUVEC assessed as decrease in VEGF-induced eNOS phosphorylation at Ser1177 residues pretreated for 30 mins followed by VEGF stimulation for 20 mins by Western blot analysis; assay type: cell-based; in short: as §2
HUVEC [18] = experiment: Inhibition of integrin in HUVEC assessed as decrease in VEGF-induced SRC/FAK phosphorylation pretreated for 30 mins followed by VEGF stimulation for 20 mins by Western blot analysis; assay type: cell-based; conditions: Homo sapiens; in short: as §2
[19] = Stability in human plasma assessed as parent compound remaining at 10 uM after 30 mins by LC-MS/MS analysis; assay type: ADME, cell-free; conditions: read-out: Stability
In short: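 Parent compound remaining after 30 min incubation in human plasma.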

Question: What does the source list for `CCN(CC)CCNC(=O)c1c(C)[nH]c(/C=C2\C(=O)Nc3ccc(F)cc32)c1C` [SUNITINIB]?
Answer: IC50 (HUVEC [1]): 9.92 µM; IC50 (HUVEC [2]): 0.546 µM

Question: For `CCc1ccc2nc(C(c3ccc(OC)c(OC)c3)n3cc(CCN(C)C)nn3)sc2c1` (configuration not stated), which IC50 (HUVEC [1]) is on record?
Answer: 93.5 µM

Question: What about the IC50 (HUVEC [2]) of the same compound?
Answer: 8.27 µM

Question: What does the source list for `CN(C)CCc1cn(C(c2ccc(O)c(O)c2)C2Oc3ccc(/C=C/OS(=O)(=O)O)cc3O2)cn1` (configuration not stated)?
Answer: IC50 (HUVEC [1]): > 100 µM; IC50 (HUVEC [2]): 42.8 µM

Question: With `CCc1ccc2cc(C(c3ccc(O)c(O)c3)n3cc(CCN(C)C)nn3)oc2c1` (configuration not stated) as the compound, how does the IC50 (HUVEC [1]) read?
Answer: 22 µM

Question: And the IC50 (HUVEC [2])?
Answer: 6.1 µM

Question: With `CCCNCCc1cn(C(c2ccc(OC)c(OC)c2)c2nc3ccc(CC)cc3s2)nn1` (configuration not stated) as the compound, how does the IC50 (HUVEC [1]) read?
Answer: 38.6 µM

Question: What about the IC50 (HUVEC [2]) of the same compound?
Answer: 1.39 µM

Question: What does the source list for `CCc1ccc2c(c1)OC(C(c1ccc(O)c(O)c1)n1cc(CCN(C)C)nn1)O2` (configuration not stated)?
Answer: IC50 (HUVEC [1]): 95.9 µM; IC50 (HUVEC [2]): 28 µM

Question: For `CCc1ccc2nc(C(c3ccc(O)c(O)c3)n3cc(CCN(C)C)nn3)oc2c1` (configuration not stated), which IC50 (HUVEC [1]) is on record?
Answer: > 100 µM

Question: What about the IC50 (HUVEC [2]) of the same compound?
Answer: > 20 µM

Question: For `CCc1ccc2nc(C(c3ccc(OC)c(OC)c3)n3cc(CCN4CCCC4)nn3)sc2c1` (configuration not stated), which IC50 (HUVEC [1]) is on record?
Answer: 70.3 µM

Question: And the IC50 (HUVEC [2])?
Answer: 2.84 µM

Question: For `CCc1ccc2nc(C(c3ccc(OC)c(OC)c3)n3cc(CCNC4CCCC4)nn3)sc2c1` (configuration not stated), which IC50 (HUVEC [1]) is on record?
Answer: 19.4 µM

Question: What about the IC50 (HUVEC [2]) of the same compound?
Answer: 1.02 µM

Question: What does the source list for `CCc1ccc2nc(C(c3ccc(OC)c(OC)c3)n3cc(CCN4CCOCC4)nn3)sc2c1` (configuration not stated)?
Answer: IC50 (HUVEC [1]): > 100 µM; IC50 (HUVEC [2]): 3.93 µM

Question: Which inhibition [3] does the source give for `CCc1ccc2nc(C(c3ccc(OC)c(OC)c3)n3cc(CCN4CCCCC4)nn3)sc2c1` (configuration not stated) here?
Answer: > 40%

Question: And the remaining at 0.5 h, 1 µM [4]?
Answer: 31%

Question: And the inhibition [5]?
Answer: Active

Question: What about the inhibition (Danio rerio [6]) of the same compound?
Answer: Dose-dependent effect

Question: What about the IC50 (HUVEC [1]) of the same compound?
Answer: 47.5 µM

Question: What about the inhibition [7] of the same compound?
Answer: Active

Question: And the Activity (Danio rerio [8])?
Answer: Non-Toxic

Question: And the IC50 (HUVEC [2])?
Answer: 0.631 µM

Question: What about the inhibition (HUVEC [2]) of the same compound?
Answer: Dose-dependent effect

Question: And the inhibition [9]?
Answer: Active

Question: And the inhibition [10]?
Answer: > 40%

Question: And the Papp A→B at 10 µM [11]?
Answer: 11 ×10⁻⁶ cm/s

Question: And the Activity (HUVEC [12])?
Answer: Dose-dependent effect

Question: What about the inhibition [13] of the same compound?
Answer: Active

Question: What about the inhibition [14] of the same compound?
Answer: Active

Question: What about the inhibition [15] of the same compound?
Answer: > 40%

Question: And the inhibition [16]?
Answer: Active

Question: What about the inhibition [17] of the same compound?
Answer: Active

Question: And the inhibition (HUVEC [18])?
Answer: Active

Question: What about the remaining at 0.5 h, 10 µM [19] of the same compound?
Answer: 95%

Question: Which results are given for `CCc1ccc2nc(C(c3ccc(O)c(O)c3)n3cc(CCN(C)C)nn3)sc2c1` (configuration not stated)?
Answer: IC50 (HUVEC [1]): 37.3 µM; IC50 (HUVEC [2]): 3.04 µM
